This is an account of results in ChEMBL document CHEMBL1150660, “Lignans isolated from valerian: identification and characterization of a new olivil derivative with partial agonistic activity at A(1) adenosine receptors” (J Nat Prod, 2002).

For experiment [1], the target named is Adenosine receptor A2a (Rattus norvegicus) (UniProt P30543). The experiment can be described thus: Displacement of [3H]MSX-2 from A2A receptor in rat brain striatal membrane at 100 uM by liquid scintillation counting. Type of experiment: cell membranes. In outline: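 Rat striatal membranes (ca. 70 μg/mL protein), pretreated with 0.2 IU/mL adenosine deaminase, incubated with [3H]MSX-2 in 50 mM Tris-HCl pH 7.4 for 30 min at 25 °C. Nonspecific binding with 50 μM NECA. Filtration on GF/B filters presoaked in 0.3% polyethylenimine, scintillation counting. Percent inhibition at 100 μM, n = 3.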
Adenosine receptor A2a (Rattus norvegicus), sequence (P30543 whole entry): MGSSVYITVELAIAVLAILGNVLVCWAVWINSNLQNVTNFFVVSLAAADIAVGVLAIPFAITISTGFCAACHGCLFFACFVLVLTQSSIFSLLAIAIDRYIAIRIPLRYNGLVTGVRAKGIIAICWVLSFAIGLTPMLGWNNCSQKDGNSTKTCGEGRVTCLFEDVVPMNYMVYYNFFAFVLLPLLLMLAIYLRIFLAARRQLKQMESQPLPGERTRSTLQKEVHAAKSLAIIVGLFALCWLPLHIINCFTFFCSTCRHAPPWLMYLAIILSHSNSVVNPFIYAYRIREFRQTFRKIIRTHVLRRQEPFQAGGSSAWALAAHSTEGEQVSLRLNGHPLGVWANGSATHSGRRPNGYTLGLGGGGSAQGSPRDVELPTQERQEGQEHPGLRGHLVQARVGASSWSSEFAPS
For orientation: In a radioligand displacement assay an active substance lowers the binding of a labelled ligand.

Experiment [2] concerns the target T1, Adenosine receptor A1 (Rattus norvegicus) (UniProt P25099).
T1 sequence (whole entry): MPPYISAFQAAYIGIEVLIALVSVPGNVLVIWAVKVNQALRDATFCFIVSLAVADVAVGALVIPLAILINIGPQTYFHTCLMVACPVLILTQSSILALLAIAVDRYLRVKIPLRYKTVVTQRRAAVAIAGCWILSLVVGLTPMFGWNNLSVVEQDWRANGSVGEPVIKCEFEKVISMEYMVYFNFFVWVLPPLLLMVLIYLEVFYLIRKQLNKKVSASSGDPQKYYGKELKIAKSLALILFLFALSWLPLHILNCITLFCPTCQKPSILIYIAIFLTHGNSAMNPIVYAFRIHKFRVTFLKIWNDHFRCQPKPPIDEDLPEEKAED
The experiment can be described thus: Displacement of [3H]CCPA from adenosine A1 receptor in rat brain cortical membrane at 100 uM by liquid scintillation counting. Type of experiment: cell membranes. In outline: (§1)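 Rat cortical membranes (ca. 70 μg/mL protein), pretreated with 0.2 IU/mL adenosine deaminase, incubated with [3H]CCPA in 50 mM Tris-HCl pH 7.4 for 90 min at 25 °C. Nonspecific binding with 10 μM 2-chloroadenosine. GF/B filtration, scintillation counting.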

The species entered for the next experiment is Rattus norvegicus. The experiment can be described thus: Displacement of [3H]flunitrazepam from GABAA receptor in rat brain cortical membrane at 10 uM. The format is cell membranes.
In experiment [3] the target is T1, Adenosine receptor A1 (Rattus norvegicus). The experiment can be described thus: Agonist activity at adenosine A1 receptor in rat cortical membrane by [35S]GTPgammaS binding assay relative to control. The format is functional, cell membranes. In outline:
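Rat cortical membranes (7 μg/tube) incubated 45 min at 25 °C with 0.1-0.5 nM [35S]GTPγS in 50 mM Tris-HCl pH 7.4 with 1 mM EDTA, 5 mM MgCl2, 1 mM DTT, 10 μM GDP, 100 mM NaCl, 2 IU/mL adenosine deaminase, 0.5% BSA. Nonspecific binding with 10 μM unlabeled GTPγS. Filtration, scintillation counting; stimulation expressed as percent of basal.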
(In general: GTPγS resists hydrolysis and so accumulates on activated G proteins.)

Experiment [4] concerns the target T2, Adenosine receptor A1 (Homo sapiens, UniProt P30542).
T2 sequence (P30542 whole entry): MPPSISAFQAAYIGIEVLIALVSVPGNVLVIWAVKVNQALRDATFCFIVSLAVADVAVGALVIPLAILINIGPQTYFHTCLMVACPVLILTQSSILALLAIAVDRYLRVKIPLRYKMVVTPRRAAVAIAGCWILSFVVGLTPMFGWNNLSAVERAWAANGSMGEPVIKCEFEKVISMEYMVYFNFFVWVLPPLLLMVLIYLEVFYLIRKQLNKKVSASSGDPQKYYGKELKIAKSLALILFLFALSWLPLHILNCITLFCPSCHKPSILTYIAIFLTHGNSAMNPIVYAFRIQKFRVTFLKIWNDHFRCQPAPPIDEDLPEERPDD
In words: Displacement [3H]DPCPX from of human adenosine A1 receptor expressed in CHO cells in presence of GTP. The format is cell-based. In outline: (§2)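 CHO-hA1 membranes (20 μg/mL protein), competition against [3H]DPCPX with or without 100 μM GTP. Incubation in 50 mM Tris-HCl pH 7.4, 90 min at 25 °C, after adenosine deaminase pretreatment. Nonspecific binding with 10 μM DPCPX. GF/B filtration, scintillation counting. Ki values for high- and low-affinity states taken from the biphasic curve without GTP.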

In experiment [5] the target is T2, Adenosine receptor A1. The experiment can be described thus: Displacement [3H]DPCPX from of human adenosine A1 receptor at high affinity state expressed in CHO cells. Type of experiment: cell-based. In outline:
as §2

The target of experiment [6] is T2, Adenosine receptor A1. The experiment can be described thus: Displacement [3H]DPCPX from of human adenosine A1 receptor at low affinity state expressed in CHO cells. Type of experiment: cell-based. In outline: as §2
The target in experiment [7] is T3, Adenosine receptor A1 (Rattus norvegicus, UniProt P25099).
T3 sequence (P25099 whole entry): T1 sequence (whole entry)
In words: Displacement of [3H]CCPA from adenosine A1 receptor in rat brain cortical membrane by liquid scintillation counting. Type of experiment: cell membranes. In outline:
as §1

Experiment [8] has as its target T3, Adenosine receptor A1. The experiment can be described thus: Agonist activity at adenosine A1 receptor in rat cortical membrane by [35S]GTPgammaS binding assay. Type of experiment: functional, cell membranes.

Take `Cn1c(=O)c2c(ncn2C)n(C)c1=O`: in [1], the inhibition came out at 58%.
As for `COc1cc([C@H]2OC[C@](O)(Cc3ccc(O[C@@H]4O[C@H](CO)[C@@H](O)[C@H](O)[C@H]4O)c(OC)c3)[C@]2(O)CO)ccc1O`, the inhibition in experiment [1] is 0%; in [2], 29%.
For the compound `COc1cc([C@H]2OC[C@H]3[C@@H]2CO[C@@H]3c2ccc(O[C@@H]3O[C@H](CO)[C@@H](O)[C@H](O)[C@H]3O)c(OC)c2)ccc1O[C@@H]1O[C@H](CO)[C@@H](O)[C@H](O)[C@H]1O`, the Activity in the experiment filed under Rattus norvegicus was determined as 23%.
In experiment [3], `OC[C@H]1O[C@@H](n2cnc3c(NC4CCCC4)ncnc32)[C@H](O)[C@@H]1O` came in with an Activity of 193%.
On to `COc1cc([C@H]2OC[C@](O)(Cc3ccc(O[C@@H]4O[C@H](CO)[C@@H](O)[C@H](O)[C@H]4O)c(OC)c3)[C@@H]2COC[C@H]2O[C@@](CO)(O[C@H]3O[C@H](CO)[C@@H](O)[C@H](O)[C@H]3O)[C@@H](O)[C@@H]2O)ccc1O`, for which the Ki was found to be 31 µM on Adenosine receptor A1 [4], 0.026 µM on Adenosine receptor A1 [5], 23.6 µM at Adenosine receptor A1 [6] and 5.28 µM on Adenosine receptor A1 [7]. This compound also registered an Activity in [3] of 126%. The half-maximal effective concentration (EC50) at Adenosine receptor A1 [8] is 3.98 µM. Further, the values for the inhibition in [1] and in experiment [2] were 49% and 80%, respectively.
Consider `COc1cc([C@H]2OC[C@H](Cc3ccc(O[C@@H]4O[C@H](CO)[C@@H](O)[C@H](O)[C@H]4O)c(OC)c3)[C@]2(O)CO)ccc1O`, for which the inhibition was 11% in experiment [1] and 29% in [2].

One may read the inhibition as the change of the read-out against control, counted positive when it falls. Read a low inhibition as little suppression. What is called Ki is a measure of affinity in units of concentration, obtained from inhibition or displacement. For orientation: EC50 means the concentration needed to bring the measured effect to its halfway point.
